Measured values from ChEMBL document CHEMBL2029242 (J Med Chem, 2012).
Calls of active or inactive are those of the source. The rule behind the calls is not given here.

Assays:
[1] = system: Liver; test: Intrinsic clearance in mouse liver microsomes; assay type: ADME, Microsome
[2] = molecular target: ALK tyrosine kinase receptor (Homo sapiens, UniProt Q9UM73); test: Inhibition of ALK in human HEK293 cells after 1 hr by competition binding assay; assay type: cell-based
How it was run: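 Unbound kinase was captured on immobilized affinity ligand and quantified by qPCR. Kd came from eleven serial 3-fold dilutions, as the mean of duplicates.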

[3] = AUC (infinity) in athymic nude mouse at 100 mg/kg, po; assay type: ADME, organism-based; design: time infinity, dose 100 mg/kg, route oral; details: plasma
How it was run: (§1)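 Single-dose PK. Rats: male Sprague−Dawley, jugular-catheterized, 1 mg/kg iv in 3:1 PEG400/water (n = 2) and 10 mg/kg po in Pharmatek #6 (n = 3). Female athymic nude mice: 100 mg/kg po in Pharmatek #6 (n = 3). Beagle dogs and male cynomolgus monkeys (n = 3): crossover, 1 mg/kg iv and 10 mg/kg po in 22% HPβCD, overnight fast. Plasma LC-MS/MS to 24 h; noncompartmental parameters, mean ± SD.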

[4] = molecular target: Mitogen-activated protein kinase 1 (Homo sapiens, UniProt P28482); test: Inhibition of ERK2 in human HEK293 cells after 1 hr by competition binding assay; assay type: cell-based
Mitogen-activated protein kinase 1, sequence (P28482 whole entry): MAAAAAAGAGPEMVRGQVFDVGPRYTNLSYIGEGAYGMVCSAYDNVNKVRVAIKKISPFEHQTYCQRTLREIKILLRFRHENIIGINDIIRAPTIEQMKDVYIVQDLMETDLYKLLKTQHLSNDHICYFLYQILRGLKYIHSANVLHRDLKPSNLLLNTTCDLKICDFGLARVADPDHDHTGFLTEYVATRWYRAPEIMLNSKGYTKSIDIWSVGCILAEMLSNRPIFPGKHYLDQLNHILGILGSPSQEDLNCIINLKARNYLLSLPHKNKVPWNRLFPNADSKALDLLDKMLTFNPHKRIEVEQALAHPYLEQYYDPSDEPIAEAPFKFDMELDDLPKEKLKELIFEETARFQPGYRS
How it was run: (§2)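 KINOMEscan competition binding. Binding reactions ran at rt for 1 h. Unbound kinase was captured on an immobilized affinity ligand and quantified by qPCR. Each kinase was tested individually.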

[5] = Oral bioavailability in Cynomolgus monkey at 10 mg/kg; assay type: ADME, organism-based, Macaca fascicularis; details: in vivo
How it was run: (§3)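 Male non-naive cynomolgus monkeys (2.6–3.4 kg) and beagle dogs (10.3–11.9 kg), n = 3 each, were dosed in a crossover design with a ≥7-day washout. Doses were 10 mg/kg by nasogastric gavage and 1 mg/kg as a saphenous iv bolus, both free base in 22% HPβCD. Animals were fasted overnight until about 4 h post dose. Femoral plasma was sampled from predose to 24 h and analyzed by LC-MS/MS. Parameters came from noncompartmental analysis; mean ± SD reported.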

[6] = system: Mus musculus; test: Toxicity in athymic nude mouse xenografted with human COLO205 cells at 10 mg/kg, po bid for 14 days measured upto 1 week post dosing; assay type: organism-based, COLO 205; design: dose 10 mg/kg, route oral; details: in vivo
How it was run: (§4)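 Athymic nude mice (20–25 g) were inoculated subcutaneously in the flank with 1×10^6 Colo-205 cells. At 150–200 mm3 they were randomized (n = 10/group) to oral vehicle (22% HPβCD) or 10, 30 or 100 mg/kg BID for 14 days. Calipers were used three times weekly. Body weight and behavior were monitored, with 7–10 days of follow-up after dosing. Partial regression meant volume falling in ≥3 successive measurements, ending below baseline but still palpable.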

[7] = system: DU-145; test: Cytotoxicity against human DU145 cells expressing wild type BRAF after 72 hrs by cell titer blue assay; assay type: functional, cell-based; details: DU-145, 72 h
How it was run: (§5)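 Cells were grown in ATCC-recommended media and kept overnight in 0.5% serum. They were then exposed to compound for 72 h, and Cell Titer Blue was added for 3 h. EC50 came from fluorometric concentration−response curves, run in duplicate and repeated at least once.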

[8] = system: COLO 205; test: Antitumor activity against human COLO205 cells xenografted in athymic nude mouse assessed as partial tumor regression at 30 mg/kg, po bid for 14 days; assay type: functional
How it was run: (§6)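 Athymic nude mice carried subcutaneous flank Colo-205 xenografts (1 × 10^6 cells), randomized at 150−200 mm3 (n = 10/group). Oral dosing BID for 14 days in 22% HPβCD against vehicle controls. Caliper volumes W2(L/2) taken three times weekly. Partial regression: volume fell in ≥3 successive measurements to below the starting volume while the tumor stayed palpable.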

[9] = molecular target: hERG (KCNH2) (Homo sapiens, UniProt Q12809); test: Inhibition of human ERG at 10 uM
hERG (KCNH2), sequence (Q12809 whole entry): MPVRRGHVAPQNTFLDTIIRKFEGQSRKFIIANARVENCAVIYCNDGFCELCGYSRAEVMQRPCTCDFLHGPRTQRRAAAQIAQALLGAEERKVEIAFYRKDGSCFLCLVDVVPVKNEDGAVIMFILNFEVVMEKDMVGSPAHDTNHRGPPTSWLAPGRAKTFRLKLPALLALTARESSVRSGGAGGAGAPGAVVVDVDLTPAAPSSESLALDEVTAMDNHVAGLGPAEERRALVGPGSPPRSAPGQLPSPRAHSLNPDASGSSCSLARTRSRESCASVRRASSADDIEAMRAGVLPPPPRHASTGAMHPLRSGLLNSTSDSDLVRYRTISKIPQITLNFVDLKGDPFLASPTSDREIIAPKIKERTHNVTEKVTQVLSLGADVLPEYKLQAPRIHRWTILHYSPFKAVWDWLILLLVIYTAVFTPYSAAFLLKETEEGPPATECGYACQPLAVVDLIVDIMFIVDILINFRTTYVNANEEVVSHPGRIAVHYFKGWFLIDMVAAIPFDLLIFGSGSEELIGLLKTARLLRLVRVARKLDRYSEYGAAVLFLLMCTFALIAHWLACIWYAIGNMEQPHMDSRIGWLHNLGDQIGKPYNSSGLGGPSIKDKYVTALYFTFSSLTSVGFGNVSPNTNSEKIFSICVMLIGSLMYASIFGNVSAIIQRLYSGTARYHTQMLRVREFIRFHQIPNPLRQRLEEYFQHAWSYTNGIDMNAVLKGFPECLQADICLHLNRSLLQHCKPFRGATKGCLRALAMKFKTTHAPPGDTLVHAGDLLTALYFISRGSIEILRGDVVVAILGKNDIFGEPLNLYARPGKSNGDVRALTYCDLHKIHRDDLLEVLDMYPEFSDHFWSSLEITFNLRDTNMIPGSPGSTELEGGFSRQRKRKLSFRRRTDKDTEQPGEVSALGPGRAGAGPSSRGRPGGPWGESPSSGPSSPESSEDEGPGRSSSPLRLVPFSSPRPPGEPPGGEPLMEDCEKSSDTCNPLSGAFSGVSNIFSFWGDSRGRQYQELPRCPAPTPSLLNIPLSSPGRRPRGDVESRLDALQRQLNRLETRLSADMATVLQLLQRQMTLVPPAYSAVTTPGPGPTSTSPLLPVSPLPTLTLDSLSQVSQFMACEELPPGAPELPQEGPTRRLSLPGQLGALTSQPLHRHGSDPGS
How it was run: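 Whole-cell patch clamp on CHO cells stably expressing hERG. Baseline was set in external solution with 0.1% DMSO. Test article was then applied until steady state, up to 12 min.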

[10] = system: Mus musculus; test: Toxicity in athymic nude mouse xenografted with human COLO205 cells at 30 mg/kg, po bid for 14 days; assay type: organism-based, COLO 205; design: dose 30 mg/kg, route oral; details: in vivo, 336 h; how it was run: as §4
[11] = molecular target: Tyrosine-protein kinase JAK1 (Homo sapiens, UniProt P23458); test: Inhibition of JAK1 in human HEK293 cells after 1 hr by competition binding assay; assay type: cell-based; how it was run: as §2
Tyrosine-protein kinase JAK1, sequence (P23458 whole entry): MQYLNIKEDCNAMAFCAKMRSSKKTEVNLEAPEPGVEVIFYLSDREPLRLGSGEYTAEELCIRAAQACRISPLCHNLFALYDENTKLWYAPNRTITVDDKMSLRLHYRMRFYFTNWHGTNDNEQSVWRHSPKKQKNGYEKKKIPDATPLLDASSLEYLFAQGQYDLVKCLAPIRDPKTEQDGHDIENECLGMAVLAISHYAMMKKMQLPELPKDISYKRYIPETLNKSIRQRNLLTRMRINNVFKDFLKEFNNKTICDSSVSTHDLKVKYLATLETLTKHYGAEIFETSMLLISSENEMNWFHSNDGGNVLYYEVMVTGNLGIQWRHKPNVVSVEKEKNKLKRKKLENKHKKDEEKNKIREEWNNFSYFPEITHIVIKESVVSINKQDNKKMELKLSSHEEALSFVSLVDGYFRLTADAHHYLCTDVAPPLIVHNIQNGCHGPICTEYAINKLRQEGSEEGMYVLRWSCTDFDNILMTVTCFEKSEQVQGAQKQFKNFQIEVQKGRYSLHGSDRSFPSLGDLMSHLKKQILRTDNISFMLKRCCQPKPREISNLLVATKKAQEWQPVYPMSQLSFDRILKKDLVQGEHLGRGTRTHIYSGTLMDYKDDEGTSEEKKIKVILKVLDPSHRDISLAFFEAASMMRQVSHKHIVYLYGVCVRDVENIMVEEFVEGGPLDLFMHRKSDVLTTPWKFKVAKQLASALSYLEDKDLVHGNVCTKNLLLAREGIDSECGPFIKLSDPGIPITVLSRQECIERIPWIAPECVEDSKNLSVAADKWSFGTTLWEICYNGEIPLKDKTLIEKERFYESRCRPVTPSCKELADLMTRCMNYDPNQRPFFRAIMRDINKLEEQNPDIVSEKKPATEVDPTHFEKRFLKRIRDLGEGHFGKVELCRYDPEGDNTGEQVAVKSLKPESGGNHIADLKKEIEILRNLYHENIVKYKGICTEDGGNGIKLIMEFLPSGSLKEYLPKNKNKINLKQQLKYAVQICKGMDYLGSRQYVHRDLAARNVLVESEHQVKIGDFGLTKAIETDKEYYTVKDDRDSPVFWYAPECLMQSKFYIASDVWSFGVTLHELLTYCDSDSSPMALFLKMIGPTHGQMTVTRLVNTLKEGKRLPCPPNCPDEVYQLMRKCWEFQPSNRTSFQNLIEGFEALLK

[12] = Stability in rat liver microsomes assessed as compound remaining at 1 uM after 60 mins; assay type: ADME, Microsome; details: read-out: Stability
How it was run: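 Pooled liver microsomes (0.5 mg/mL) were premixed with 0.1 M phosphate buffer pH 7.4, 6.5 mM MgCl2 and test compound (1 μM final, 0.2% DMSO). NADPH (1 mM) started the reaction at 37 °C, in duplicate. Minus-NADPH and testosterone controls were included. Aliquots were taken at 0, 5, 15, 30 and 60 min and quenched in acetonitrile containing internal standard.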

[13] = molecular target: Aurora kinase B (Homo sapiens, UniProt Q96GD4); test: Inhibition of Aurora B in human HEK293 cells after 1 hr by competition binding assay; assay type: cell-based; how it was run: as §2
Aurora kinase B, sequence (Q96GD4 whole entry): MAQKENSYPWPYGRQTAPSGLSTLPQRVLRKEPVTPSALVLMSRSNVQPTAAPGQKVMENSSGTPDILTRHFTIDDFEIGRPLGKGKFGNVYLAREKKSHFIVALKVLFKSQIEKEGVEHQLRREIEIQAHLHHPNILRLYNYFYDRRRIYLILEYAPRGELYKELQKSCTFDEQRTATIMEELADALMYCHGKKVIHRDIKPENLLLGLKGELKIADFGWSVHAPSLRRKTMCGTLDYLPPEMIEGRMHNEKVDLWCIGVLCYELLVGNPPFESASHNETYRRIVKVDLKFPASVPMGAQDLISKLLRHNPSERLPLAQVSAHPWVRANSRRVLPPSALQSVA

[14] = molecular target: Cytochrome P450 2D6 (Homo sapiens, UniProt P10635); test: Inhibition of human CYP2D6; assay type: ADME
Cytochrome P450 2D6, sequence (P10635 whole entry, canonical isoform): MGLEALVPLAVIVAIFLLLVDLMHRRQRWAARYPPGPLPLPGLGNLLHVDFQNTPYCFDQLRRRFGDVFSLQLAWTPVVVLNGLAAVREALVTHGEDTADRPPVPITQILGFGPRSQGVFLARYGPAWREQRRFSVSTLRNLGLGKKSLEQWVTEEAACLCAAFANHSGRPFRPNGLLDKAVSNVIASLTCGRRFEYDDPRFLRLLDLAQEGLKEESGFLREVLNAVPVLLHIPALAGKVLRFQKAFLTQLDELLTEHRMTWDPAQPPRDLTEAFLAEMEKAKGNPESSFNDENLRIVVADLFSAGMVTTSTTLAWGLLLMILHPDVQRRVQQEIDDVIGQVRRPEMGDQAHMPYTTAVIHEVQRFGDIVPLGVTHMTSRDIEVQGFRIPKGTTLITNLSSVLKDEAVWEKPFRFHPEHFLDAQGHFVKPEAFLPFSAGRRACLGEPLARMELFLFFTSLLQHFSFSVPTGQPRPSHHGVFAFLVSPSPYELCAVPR
How it was run: (§7)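 Pooled human liver microsomes (0.25 mg/mL) with NADPH (1 mM) and five pooled probe substrates (testosterone, diclofenac, dextromethorphan, mephenytoin, phenacetin). Test compound ran at eight concentrations, 0.31−40 μM, 20 min at 37 °C, with pooled control inhibitors in parallel. Isoform-specific metabolites were measured by LC-MS/MS.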

[15] = Half life in human liver microsomes; assay type: ADME, Microsome
How it was run: (§8)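 Pooled liver microsomes (0.5 mg/mL) in 0.1 M phosphate pH 7.4 with 6.5 mM MgCl2 and compound at 1 μM (0.2% DMSO). NADPH (1 mM) started the reaction at 37 °C, with minus-NADPH and testosterone controls. Aliquots taken at 0, 5, 15, 30 and 60 min were quenched in acetonitrile; duplicates.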

[16] = Cmax in beagle dog at 10 mg/kg, po; assay type: ADME, organism-based, Canis lupus familiaris; design: dose 10 mg/kg, route oral; details: in vivo; how it was run: as §1
[17] = molecular target: Cytochrome P450 2C19 (Homo sapiens, UniProt P33261); test: Inhibition of human CYP2C19; assay type: ADME; how it was run: as §7
Cytochrome P450 2C19, sequence (P33261 whole entry): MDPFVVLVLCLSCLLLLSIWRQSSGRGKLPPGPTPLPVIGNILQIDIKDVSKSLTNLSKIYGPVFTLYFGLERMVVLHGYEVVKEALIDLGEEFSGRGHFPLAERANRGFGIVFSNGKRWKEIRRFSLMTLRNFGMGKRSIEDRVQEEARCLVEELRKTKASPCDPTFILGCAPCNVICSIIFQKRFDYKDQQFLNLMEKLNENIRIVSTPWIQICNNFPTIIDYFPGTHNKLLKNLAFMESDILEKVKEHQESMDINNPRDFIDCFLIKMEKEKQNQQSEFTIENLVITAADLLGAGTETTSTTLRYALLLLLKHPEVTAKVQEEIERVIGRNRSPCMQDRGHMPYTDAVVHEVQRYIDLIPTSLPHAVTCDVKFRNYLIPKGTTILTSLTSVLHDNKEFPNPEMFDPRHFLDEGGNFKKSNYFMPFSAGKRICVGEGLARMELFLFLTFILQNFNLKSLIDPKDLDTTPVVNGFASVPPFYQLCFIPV

[18] = Volume of distribution in beagle dog at 1 mg/kg, iv and 10 mg/kg, po; assay type: ADME, organism-based, Canis lupus familiaris; details: in vivo; how it was run: as §3
[19] = system: SK-MEL-28; test: Cytotoxicity against human SK-MEL-28 cells expressing BRAF V600E mutant after 72 hrs by cell titer blue assay; assay type: functional, cell-based; details: SK-MEL-28, 72 h; how it was run: as §5
[20] = system: Mus musculus; test: Toxicity in athymic nude mouse xenografted with human COLO205 cells at 10 mg/kg, po bid for 14 days; assay type: organism-based, COLO 205; design: dose 10 mg/kg, route oral; details: in vivo, 336 h; how it was run: as §4
[21] = system: HT-144; test: Cytotoxicity against human HT144 cells expressing BRAF V600E mutant after 72 hrs by cell titer blue assay; assay type: functional, cell-based; details: HT-144, 72 h; how it was run: as §5
[22] = Half life in Cynomolgus monkey liver microsomes; assay type: ADME, Macaca fascicularis, Microsome; how it was run: as §8
[23] = molecular target: Mitogen-activated protein kinase 3 (Homo sapiens, UniProt P27361); test: Inhibition of ERK1 in human HEK293 cells after 1 hr by competition binding assay; assay type: cell-based; how it was run: as §2
Mitogen-activated protein kinase 3, sequence (P27361 whole entry): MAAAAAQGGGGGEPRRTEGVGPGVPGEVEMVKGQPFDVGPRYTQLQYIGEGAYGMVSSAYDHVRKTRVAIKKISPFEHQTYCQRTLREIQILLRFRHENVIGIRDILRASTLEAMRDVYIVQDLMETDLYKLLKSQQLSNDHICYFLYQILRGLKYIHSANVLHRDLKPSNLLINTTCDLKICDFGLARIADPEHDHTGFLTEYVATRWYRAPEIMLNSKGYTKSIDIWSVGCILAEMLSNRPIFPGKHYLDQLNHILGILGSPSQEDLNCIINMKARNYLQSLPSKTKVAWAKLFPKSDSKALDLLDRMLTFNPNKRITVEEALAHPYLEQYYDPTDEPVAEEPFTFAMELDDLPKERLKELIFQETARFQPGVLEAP

[24] = system: COLO 205; test: Antitumor activity against human COLO205 cells xenografted in athymic nude mouse at 100 mg/kg, po bid for 14 days; assay type: functional, organism-based; design: dose 100 mg/kg; how it was run: as §6
[25] = Volume of distribution in Cynomolgus monkey at 1 mg/kg, iv and 10 mg/kg, po; assay type: ADME, organism-based, Macaca fascicularis; details: in vivo; how it was run: as §3
[26] = Half life in dog liver microsomes; assay type: ADME, Canis lupus familiaris, Microsome; how it was run: as §8
[27] = Half life in beagle dog at 1 mg/kg, iv and 10 mg/kg, po; assay type: ADME, organism-based, Canis lupus familiaris; details: in vivo; how it was run: as §1

CLH [1]: < 23 µL/min/mg | Kd [2]: > 10 µM | AUC(0-inf) [3]: 394 µM·h | Kd [4]: > 10 µM | bioavailability [5]: 100% | Kd [11]: > 10 µM | remaining at 1 h, 1 µM [12]: 81% | Kd [13]: > 10 µM | IC50 [14]: > 10 µM | half-life [15]: > 60 min | Cmax [16]: 5.2 µM | IC50 [17]: 3.4 µM | Vd [18]: 4.5 L/kg | half-life [22]: > 60 min | Kd [23]: > 10 µM | Vd [25]: 2.5 L/kg | half-life [26]: > 60 min | half-life [27]: 720 min
Structure (SMILES): COc1cc2ncnc(Oc3cccc(NC(=O)Nc4cc(C(C)(C)C(F)(F)F)on4)c3)c2cc1OC [CEP-32496]
Activity [6]: Non-toxic | EC50 [7]: 2910 nM | Activity [8]: 40% | inhibition at 10 µM [9]: < 10% | Activity [10]: Non-toxic | EC50 [19]: 454 nM | Activity [20]: Non-toxic | EC50 [21]: 228 nM | Activity [24]: Active
